An excerpt weighted towards active compounds, which were near 1.8% of everything screened.
TbMetRS inhib: Trypanosoma brucei MetRS inhibition. purified T. brucei MetRS, ATP depletion, Kinase-Glo luminescence. inhibition, % at 11.9 µM. 360,000 tested, 0.4% active;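 active means inhibition above a per-plate cutoff of the control wells' mean inhibition plus 3 SD, cut at about 5.5% in these data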;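 further: 0% = DMSO wells median and 100% = median of wells with control inhibitor compound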
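System: purified T. brucei MetRS enzyme / Detection: Kinase-Glo luciferase luminescence reporting remaining unconsumed ATP / Medium: HEPES buffer with MgCl2, KCl, DTT, spermine, BSA, pyrophosphatase / Replication: singlicate, one well per compound / Evaluation: percent inhibition relative to median high and low control wells / Schedule: 2 h aminoacylation at 25 °C after 15 min preincubation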
Rev-erbA mod: modulators of human Rev-erb alpha DNA binding; P20393; Rev-erbα–FITC-DNA binding, fluorescence polarization, 90 min; activity, % at 10 µM; 370,000 tested, 0.79% active; AID 1259318;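 active means activity above about 14%, limit read from the data; passing the limit was not always enough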;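 further: 0% = DMSO wells with 35 nM protein and 100% = DMSO wells with 750 nM protein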
Rin1 Abl inh: blocks binding of human Rin1 to Abl; P00519+Q13671; TR-FRET Rin1/Abl binding, biochemical; inhibition, % at 7.35 µM; 360,000 tested, 0.4% active; in the data active means inhibition above about 5%, passing the limit was not always enough
PG9 Ab binder: small molecules binding HIV-1 gp120 antibody PG9 | TR-FRET gp120-PG9 antibody binding | inhibition, % at 6.7 µM | 360,000 tested, 0.43% active | AID 624416; in the data active means inhibition above about 8.5%
NR1D1 mod conf: confirmation of modulators of human Rev-erb alpha DNA binding | shares compounds with Rev-erbA mod | Rev-erb alpha FITC-DNA binding, fluorescence polarization, 90 min | activation, % at 25 µM | 3,000 tested, 61% active | AID 1259319;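 active means activation at or above a set limit, or at least 3 SD above the negative control mean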;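 further: 0% = 35 nM protein with DMSO and 100% = 750 nM protein high control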
RORg counter: counter-screen for Rev-erb alpha modulators: RORgamma DNA binding; shares compounds with Rev-erbA mod; IC50, µM; 910 tested, 8% active; purified RORgamma protein-FITC-DNA binding, fluorescence polarization;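 active means Compounds whose fitted half-maximal concentration for disrupting protein-DNA binding is below 10 micromolar; the record names Rev-erb in its text, so the target is in doubt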
* marks the source's active call; other numbers are inactive results; nt = no result shown.

SMILES	TbMetRS inhib	Rev-erbA mod	Rin1 Abl inh	PG9 Ab binder	NR1D1 mod conf	others
O=C1OC(CO)CN1Cc1ccccc1 (configuration not stated)	-0.7	-2.7	0.5	-0.8	nt
CCOC(=O)C1Nc2c(F)cc(C)cc2C2c3ccccc3CC12 (configuration not stated)	-0.1	108.9*	-2.8	-2.6	44.0*
COCCn1c(=NC(=O)CSC(C)=O)sc2cc(F)ccc21	-0.8	-2.6	-2.6	1.9	nt
CCOc1cc(C=O)c(Br)cc1OC1CCCC1	-0.8	21.7*	-9.2	2.8	11.5
CCOc1ccccc1NC(=O)c1nnn(CC(=O)Nc2cc(C)cc(C)c2)c1N	0.1	21.3*	2.1	-0.8	32.1*	RORg counter=>40
Cc1c(C(=O)O)nn(-c2cccc(C(F)(F)F)c2)c(=O)c1C#N	0.2	1.6	-0.9	-0.2	nt
O=C(CSc1ccccc1)Nc1ccc(-c2nc3ccccc3[nH]2)cc1	2.8	-1.5	1.2	1.7	nt
N#Cc1ccc(NC(=O)Nc2ccc(Oc3ccc(NC(=O)Nc4ccc(C#N)cc4)cc3)cc2)cc1	-0.4	-0.4	0.0	0.0	nt
C=CCNc1nc(NCc2ccc(NC(C)=O)cc2)c2sc(-c3ccccc3)cc2n1	0.1	65.5*	-5.4	-0.6	75.9*	RORg counter=>40
CC(Oc1ccc2ccc(=O)oc2c1)C(=O)NC(Cc1c[nH]c2ccc(O)cc12)C(=O)O (configuration not stated)	1.4	-4.0	4.7	-3.6	nt
N#C/C(=C\c1ccccc1[N+](=O)[O-])C(=O)NCc1ccccc1	0.2	0.5	3.1	-0.1	nt
COC(=O)c1cc(-c2cc3ccccc3s2)c(=O)n2c1CCC2	nt	57.5*	nt	nt	39.9*	RORg counter=>40
CC(C(=O)N1CCc2ccccc21)N1CCN(S(=O)(=O)c2ccc(C(F)(F)F)cc2)CC1 (configuration not stated)	-0.3	16.6*	0.3	0.0	-2.7
O=S(=O)(c1ccccc1C(F)(F)F)N1CCN(c2ncnc3sccc23)CC1	-0.3	-5.2	-0.7	-0.4	nt
Cc1nc2c(C)cccn2c(=O)c1NC(=O)c1cccc2ccccc12	-0.4	28.7*	-2.5	-0.6	4.7
CCOC(=O)c1sc(=NC(=O)c2ccc(F)cc2)n(C)c1C	0.7	14.7	1.1	0.3	nt
Cn1c2ccccc2c(=O)c2c(=O)n(C3CCCCCC3)c(C3CCCCC3)nc21	-0.2	160.7*	0.3	-2.7	79.4*
COc1ccc(C(=O)CSc2cc(C)nc(SCC(=O)c3ccc(C)cc3)n2)cc1	-0.6	26.8*	-0.7	-1.1	9.7
COc1ccc(NC(=O)c2ccc(C(=O)Nc3ccc(OC)cc3OC)cc2)c(OC)c1	-1.8	-1.7	-1.3	0.1	nt
COC(=O)C1=C(C)N(Cc2ccccc2C(F)(F)F)C(=NCc2ccc(OC)cc2)NC1c1ccc(Cl)cc1 (configuration not stated)	nt	3.7	nt	0.0	nt
NC(=O)c1cc2ccccc2o/c1=N\NC(=O)c1ccccc1O	0.3	21.0*	1.1	-5.7	-11.2
O=S1(=O)CCOCC(CO)N1Cc1cccc(Br)c1 (configuration not stated)	nt	3.0	nt	nt	nt
COCCCNC(=S)NNC(=O)c1ccc(C(C)(C)C)cc1	-1.0	-1.6	-0.7	0.9	nt
C=CCn1c(SCc2nc3ccccc3c(=O)[nH]2)nnc1-c1cc2cc(Cl)ccc2o1	-0.8	25.9*	2.2	-1.2	30.0*
Cc1ccc(NC(=O)CCS(=O)(=O)c2ccccc2)cc1C	nt	4.0	nt	nt	nt
COC(=O)C1=C(C)N(Cc2cccc(C(F)(F)F)c2)C(=NCc2ccc(C(F)(F)F)cc2)NC1c1cccc(C(F)(F)F)c1 (configuration not stated)	nt	-2.3	nt	-0.3	nt
CCOc1ccc(N=Nc2c(=O)[nH]n3c(=O)cc(C)[nH]c23)cc1	-3.8	24.6*	-4.3	-14.7	41.0*	RORg counter=>40
Cc1ccc(S(=O)(=O)N2CCCC(C(=O)NCCN3CCC(Cc4ccccc4)CC3)C2)cc1 (configuration not stated)	nt	-6.8	nt	nt	nt
O=C(Nc1cccc(C(F)(F)F)c1)c1cc2c(=O)c3ccccc3oc2nc1C(F)(F)F	0.3	25.2*	-0.6	0.4	19.3*
